Measured values reported in ChEMBL document CHEMBL1156170, “Enhanced Nrf2-dependent induction of glutathione in mouse embryonic fibroblasts by isoselenocyanate analog of sulforaphane” (Bioorg Med Chem Lett, 2010).
Active and inactive are the calls of the source. The rule behind the calls is not given here.

Key:
HepG2 [1] = assay: Cytotoxicity against human HepG2 cells assessed as cell viability at 50 uM after 6 hrs by MTS assay; type: functional, cell-based
HepG2 [2] = assay: Cytotoxicity against human HepG2 cells assessed as cell viability at 10 uM after 6 hrs by MTS assay; type: functional, cell-based
[3] = molecular target: T1, Nuclear factor erythroid 2-related factor 2 (Mus musculus) (UniProt Q60795); assay: Induction of nuclear NrF2 expression in wild type MEF […] at 10 to 20 uM after 24 hrs by Western blotting relative to control; type: functional
T1 sequence (whole entry): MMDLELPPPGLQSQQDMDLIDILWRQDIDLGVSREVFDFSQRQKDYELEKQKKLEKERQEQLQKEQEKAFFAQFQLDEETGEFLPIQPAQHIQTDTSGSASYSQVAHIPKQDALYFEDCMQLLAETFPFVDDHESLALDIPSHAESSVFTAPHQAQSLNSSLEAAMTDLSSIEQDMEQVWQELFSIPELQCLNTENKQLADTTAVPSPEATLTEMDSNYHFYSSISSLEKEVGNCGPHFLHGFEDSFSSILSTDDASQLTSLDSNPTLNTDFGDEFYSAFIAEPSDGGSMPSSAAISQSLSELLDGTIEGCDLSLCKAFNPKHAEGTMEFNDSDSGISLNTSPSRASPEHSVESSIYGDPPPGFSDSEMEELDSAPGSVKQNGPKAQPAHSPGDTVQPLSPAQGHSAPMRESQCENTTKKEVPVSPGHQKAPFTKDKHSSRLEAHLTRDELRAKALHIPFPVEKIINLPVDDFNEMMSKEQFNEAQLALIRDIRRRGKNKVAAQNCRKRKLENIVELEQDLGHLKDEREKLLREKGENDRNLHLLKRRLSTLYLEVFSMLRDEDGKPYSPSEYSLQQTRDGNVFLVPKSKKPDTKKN
In short: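 Wildtype MEF at 50% confluence treated with vehicle or 10 or 20 μM for 24 h; washed, trypsinized, nuclear extracts prepared. 20 μg nuclear protein per lane, 4-20% gradient gel, nitrocellulose, milk block, primary antibody overnight 4 °C, HRP secondary, chemiluminescence. Nrf2 band normalized to Lamin A, then to vehicle control; mean ± SD, n=3.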

[4] = molecular target: T1, Nuclear factor erythroid 2-related factor 2 (Mus musculus); assay: Induction of nuclear NrF2-mediated GCLc expression in wild type MEF at 20 uM after 24 hrs by Western blotting relative to control; type: functional
In short: (§1)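 Wildtype or Nrf2−/− MEF at 50% confluence given vehicle or 10 or 20 μM for 24 h; cytoplasmic extracts, 50 μg protein per lane, 4-20% gradient gel, nitrocellulose, western blot for GCLc with HRP secondary and chemiluminescence. GCLc normalized to actin, then to vehicle control; mean ± SD of 3 independent experiments.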

[5] = molecular target: T1, Nuclear factor erythroid 2-related factor 2 (Mus musculus); assay: Induction of NrF2-mediated glutathione production in wild type MEF at 10 uM after 24 hrs using Elmans reagent relative to control; type: functional
In short: (§2)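 Wildtype or Nrf2−/− MEF at 50% confluence given vehicle or 10 or 20 μM for 0, 6, 9 or 24 h; washed, lysed in 5% metaphosphoric acid, protein removed by centrifugation. Free GSH by enzymatic recycling with Ellman's reagent, absorbance over time; normalized to BCA protein and to vehicle control; mean ± SD, n=3.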

[6] = molecular target: T2, Nuclear factor erythroid 2-related factor 2 (Homo sapiens) (UniProt Q16236); assay: Induction of NrF2 in human HepG2 cells at 10 uM after 6 hrs by ARE-luciferase reporter gene assay; type: functional, cell-based
T2 sequence (whole entry): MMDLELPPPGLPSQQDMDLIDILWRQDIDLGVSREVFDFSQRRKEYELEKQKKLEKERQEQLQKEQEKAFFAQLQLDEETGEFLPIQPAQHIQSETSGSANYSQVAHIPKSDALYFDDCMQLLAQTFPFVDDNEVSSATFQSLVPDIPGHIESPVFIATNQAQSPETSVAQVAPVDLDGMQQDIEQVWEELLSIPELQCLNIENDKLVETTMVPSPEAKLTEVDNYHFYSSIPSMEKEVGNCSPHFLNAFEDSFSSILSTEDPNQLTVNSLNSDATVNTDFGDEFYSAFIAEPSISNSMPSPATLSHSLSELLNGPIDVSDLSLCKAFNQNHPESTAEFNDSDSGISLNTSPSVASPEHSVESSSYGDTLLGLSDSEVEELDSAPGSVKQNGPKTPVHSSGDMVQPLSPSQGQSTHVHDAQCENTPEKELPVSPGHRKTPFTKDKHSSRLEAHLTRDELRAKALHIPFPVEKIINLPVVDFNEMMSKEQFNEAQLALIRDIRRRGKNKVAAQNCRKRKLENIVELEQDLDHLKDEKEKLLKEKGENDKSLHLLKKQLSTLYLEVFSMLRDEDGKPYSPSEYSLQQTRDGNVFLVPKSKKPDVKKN
In short: (§3)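 HepG2 ARE-luciferase reporter cells at 50% confluence, fresh medium with vehicle or 5, 10 or 20 μM compound for 6 h. Washed in PBS, lysed, luciferase activity of extracts read in single-tube luminometer; normalized to vehicle control; mean ± SD of 3 independent experiments.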

[7] = molecular target: T2, Nuclear factor erythroid 2-related factor 2 (Homo sapiens); assay: Induction of NrF2 in human HepG2 cells at 20 uM after 6 hrs by ARE-luciferase reporter gene assay relative to control; type: functional, cell-based; in short: as §3
[8] = molecular target: T1, Nuclear factor erythroid 2-related factor 2 (Mus musculus); assay: Induction of NrF2-mediated glutathione production in wild type MEF at 20 uM after 24 hrs using Elmans reagent relative to control; type: functional; in short: as §2
[9] = molecular target: T1, Nuclear factor erythroid 2-related factor 2 (Mus musculus); assay: Reduction of NrF2-mediated glutathione production in wild type MEF at 10 uM after 6 hrs using Elmans reagent relative to control; type: functional; parameters: scale not given: the % may be the effect or the level left; in short: as §2
[10] = molecular target: T1, Nuclear factor erythroid 2-related factor 2 (Mus musculus); assay: Reduction of NrF2-mediated glutathione production in wild type MEF at 20 uM after 6 hrs using Elmans reagent relative to control; type: functional; parameters: scale not given: the % may be the effect or the level left; in short: as §2
HepG2 [11] = assay: Cytotoxicity against human HepG2 cells assessed as cell viability at 50 uM after 6 hrs by MTS assay relative to control; type: functional; settings: HepG2, 6 h, read-out: Activity
HepG2 [12] = assay: Cytotoxicity against human HepG2 cells assessed as decrease in cell viability at 10 to 20 uM after 6 hrs by MTS assay; type: functional, cell-based
HepG2 [13] = assay: Cytotoxicity against human HepG2 cells assessed as cell viability at 20 uM after 6 hrs by MTS assay; settings: HepG2, 6 h, read-out: Activity
MEF [14] = assay: Induction of GCLc in NrF2-deficient MEF at 20 uM after 24 hrs by Western blotting relative to control; type: functional, cell-based; settings: Mus musculus; in short: as §1
[15] = molecular target: T1, Nuclear factor erythroid 2-related factor 2 (Mus musculus); assay: Ratio of compound to sulforaphane activity for induction of nuclear NrF2 mediated GCLc in wild type MEF; type: functional
MEF [16] = assay: Induction of glutathione production in NrF2 deficient MEF at 10 uM after 24 hrs using Elmans reagent relative to control; type: functional, Mus musculus; in short: as §2
MEF [17] = assay: Induction of glutathione production in NrF2 deficient MEF at 20 uM after 24 hrs using Elmans reagent relative to control; type: functional, Mus musculus; in short: as §2
[18] = molecular target: T1, Nuclear factor erythroid 2-related factor 2 (Mus musculus); assay: Induction of NrF2-mediated glutathione production in wild type MEF at 10 uM after 6 hrs using Elmans reagent relative to control; type: functional; in short: as §2
[19] = molecular target: T2, Nuclear factor erythroid 2-related factor 2 (Homo sapiens); assay: Induction of NrF2 in human HepG2 cells after 6 hrs by ARE-luciferase reporter gene assay; type: functional, cell-based; in short: as §3
HepG2 [20] = assay: Cytotoxicity against human HepG2 cells assessed as decrease in cell viability after 6 hrs by MTS assay; type: functional, cell-based
MEF [21] = assay: Cytotoxicity against wild type MEF; type: cell-based; settings: mouse
MEF [22] = assay: Cytotoxicity against NrF2 deficient MEF; type: cell-based; settings: mouse
[23] = molecular target: T2, Nuclear factor erythroid 2-related factor 2 (Homo sapiens); assay: Ratio of compound to sulforaphane for induction of NrF2 in human HepG2 cells; type: functional, cell-based
[24] = molecular target: T1, Nuclear factor erythroid 2-related factor 2 (Mus musculus); assay: Induction of NrF2-mediated glutathione production in wild type MEF at 10 uM after 9 hrs using Elmans reagent relative to control; type: functional; in short: as §2

Row | Structure (SMILES) | Activity (HepG2 [1]) | Activity (HepG2 [2]) | fold change (FC) [3] | fold change (FC) [4] | Activity [5] | Activity [6] | Activity [7] | Activity [8] | Activity [9] [%] | Activity [10] [%] | viability at 50 µM (HepG2 [11]) [%] | Activity (HepG2 [12]) | further results
1 | S=C=NCc1ccccc1 | inactive |  |  |  |  |  |  |  |  |  |  |  | 
2 | C[S+]([O-])CCCCN=C=S (centres undefined) | inactive | inactive | 3.5 | 3.2 | Active | Active | Active | inactive | 40 | 20 |  |  | 
3 | [Se]=C=NCc1ccccc1 [BENZYLISOSELENOCYANATE] |  |  |  |  |  |  |  |  |  |  | 0 | Active | 
4 | C[S+]([O-])CCCCN=C=[Se] (centres undefined) [SUFORAPHANE ISOSELENOCYANATE] |  | inactive | 4.5 | 4.1 | 160% | Active | 5 | Active | 40 | 20 | 0 | Active | viability at 20 µM (HepG2 [13]): 50%; Activity (MEF [14]): inactive; Activity [15]: 30%; Activity (MEF [16]): 90%; Activity (MEF [17]): 70%; Activity [18]: Active; Activity [19]: Dose-dependent effect; Activity (HepG2 [20]): Dose-dependent effect; Activity (MEF [21]): Non-toxic; Activity (MEF [22]): Non-toxic; Ratio [23]: 4; Activity [24]: Active
5 | [Se]=C=NCCc1ccccc1 [PHENETHYLISOSELENOCYANATE] |  |  |  |  |  |  |  |  |  |  | 14 | Active | 
6 | S=C=NCCc1ccccc1 | inactive |  |  |  |  |  |  |  |  |  |  |  | 
